Numbered stars: 1 amine (or outer) side, 2 acyl side, 3 side chain; on linkers, the order of the positions; unused ones are H or OH. Bridge positions count the residues as written; N and C are the ends. Square brackets hold non-standard residues; d marks the D form. Peptide text beside a SMILES is read from it. I, II: the chains in the order shown. X2 = NCCCCNC(=O)/N=C(\N)NCCC[C@H](N[*:1])C(=O)[*:2]; Suberoyl = O=C(CCCCCCC(=O)[*:2])[*:1]
Tests used:
[1] = molecular target: T1, Neuropeptide Y receptor type 4 (Homo sapiens, UniProt P50391); assay: Displacement of [3H](2R,7R)-10 from human NPY Y4 receptor expressed in CHO cells co-expressing Gqi5-mtAEQ after 90 mins in presence of L-15 medium by liquid scintillation counting; assay type: cell-based
[2] = molecular target: T2, Neuropeptide Y receptor type 1 (Homo sapiens) (UniProt P25929); assay: Antagonist activity at human NPY Y1 receptor expressed in human HEL cells assessed as inhibition of the pNPY-stimulated intracellular [Ca2+] mobilization by Fura-2 based luminescence spectrometry; assay type: functional, cell-based
T2 sequence (whole entry): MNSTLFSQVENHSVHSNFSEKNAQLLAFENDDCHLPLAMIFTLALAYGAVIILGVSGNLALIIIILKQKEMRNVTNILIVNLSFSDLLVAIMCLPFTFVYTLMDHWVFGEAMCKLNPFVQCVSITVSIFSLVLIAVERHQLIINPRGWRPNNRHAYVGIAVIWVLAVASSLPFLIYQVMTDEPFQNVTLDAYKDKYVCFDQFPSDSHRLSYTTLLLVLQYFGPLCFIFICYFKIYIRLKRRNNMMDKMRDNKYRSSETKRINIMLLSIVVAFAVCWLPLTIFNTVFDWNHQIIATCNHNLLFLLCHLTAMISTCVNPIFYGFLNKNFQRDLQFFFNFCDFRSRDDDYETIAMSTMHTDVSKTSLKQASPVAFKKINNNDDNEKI
In short: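 Functional Y1R assay on HEL cells, which express Y1R endogenously. Intracellular Ca2+ was read with Fura-2 on a luminescence spectrometer. Antagonism is expressed as Kb.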

[3] = molecular target: T1, Neuropeptide Y receptor type 4; assay: Intrinsic activity at human NPY Y4 receptor expressed in CHO cells co-expressing Gqi5-mtAEQ assessed as induction of calcium mobilization by aequorin luminescence assay relative to pancreatic polypeptide; assay type: functional, cell-based
In short: (§1)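 Luminescence was integrated as area under the curve and normalized to the response to 1 µM PP. Data are means ± SEM of at least 3 independent experiments, each run in triplicate.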

[4] = molecular target: T1, Neuropeptide Y receptor type 4; assay: Agonist activity at human NPY Y4 receptor expressed in HEK293 cells co-expressing CRE-Luc gene assessed as inhibition of forskolin stimulated luciferase activity after 4.5 hrs by luminescence assay; assay type: functional, cell-based
In short: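 HEK293 cells stably co-transfected with a CRE-controlled firefly luciferase reporter and hY4R, tested in phenol-red-free DMEM, pH 7.4. The maximal inhibition by PP was set to 0% activity (α = 1.0). Data are means ± SEM of at least 3 experiments in triplicate.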

[5] = molecular target: T1, Neuropeptide Y receptor type 4; assay: Intrinsic activity at human NPY Y4 receptor expressed in HEK293 cells co-expressing CRE-Luc gene assessed as inhibition of forskolin stimulated luciferase activity after 4.5 hrs by luminescence assay relative to pancreatic polypeptide; assay type: functional, cell-based
In short: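 HEK293 cells stably co-transfected with a CRE-controlled firefly luciferase reporter and hY4R, tested in phenol-red-free DMEM, pH 7.4. […] The maximal inhibition by PP was set to 0% activity (α = 1.0). Data are means ± SEM of at least 3 experiments in triplicate.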

[6] = molecular target: T1, Neuropeptide Y receptor type 4; assay: Displacement of [3H]18 from human NPY Y4 receptor expressed in CHO cells co-expressing Gqi5-mtAEQ after 90 mins by liquid scintillation counting; assay type: cell-based
[7] = molecular target: T3, Neuropeptide Y receptor type 5 (Homo sapiens, UniProt Q15761); assay: Displacement of [3H]propionyl-pNPY from human NPY Y5 receptor expressed in human HEC1b cells after 120 mins by liquid scintillation counting; assay type: cell-based
T3 sequence (Q15761 whole entry): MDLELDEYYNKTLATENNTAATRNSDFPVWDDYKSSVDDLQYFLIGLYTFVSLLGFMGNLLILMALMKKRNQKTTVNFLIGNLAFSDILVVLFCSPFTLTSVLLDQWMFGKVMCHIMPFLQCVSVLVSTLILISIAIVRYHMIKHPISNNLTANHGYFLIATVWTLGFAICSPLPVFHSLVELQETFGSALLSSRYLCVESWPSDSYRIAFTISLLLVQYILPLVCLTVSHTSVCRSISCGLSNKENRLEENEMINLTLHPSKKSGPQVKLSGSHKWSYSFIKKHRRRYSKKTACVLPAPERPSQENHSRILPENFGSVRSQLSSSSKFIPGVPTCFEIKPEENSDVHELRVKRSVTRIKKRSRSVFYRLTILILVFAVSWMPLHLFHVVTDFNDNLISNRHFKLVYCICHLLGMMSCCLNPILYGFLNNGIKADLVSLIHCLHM
In short: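 Adherent HEC-1B-hY5 cells in buffer II with 1% BSA and 0.1 mg/mL bacitracin at 22 °C. […] Incubation was 120 min, followed by ice-cold washes, lysis and scintillation counting.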

[8] = molecular target: T1, Neuropeptide Y receptor type 4; assay: Displacement of [3H](2R,7R)-10 from human NPY Y4 receptor expressed in CHO cells co-expressing Gqi5-mtAEQ after 90 mins in presence of sodium-free HEPES buffer by liquid scintillation counting; assay type: cell-based
[9] = molecular target: T4, Neuropeptide Y receptor type 1 (Homo sapiens, UniProt P25929); assay: Displacement of [3H]UR-MK136 from human NPY Y1 receptor expressed in human MCF7 cells by liquid scintillation counting; assay type: cell-based
T4 sequence (P25929 whole entry): T2 sequence (whole entry)

[10] = molecular target: T1, Neuropeptide Y receptor type 4; assay: Agonist activity at human NPY Y4 receptor expressed in CHO cells co-expressing Gqi5-mtAEQ assessed as induction of calcium mobilization by aequorin luminescence assay; assay type: functional, cell-based; in short: as §1
[11] = molecular target: T5, Neuropeptide Y receptor type 2 (Homo sapiens, UniProt P49146); assay: Displacement of [3H]propionyl-pNPY from human NPY Y2 receptor expressed in CHO cells co-expressing Gqi5-mtAEQ after 90 mins by liquid scintillation counting; assay type: cell-based
T5 sequence (P49146 whole entry): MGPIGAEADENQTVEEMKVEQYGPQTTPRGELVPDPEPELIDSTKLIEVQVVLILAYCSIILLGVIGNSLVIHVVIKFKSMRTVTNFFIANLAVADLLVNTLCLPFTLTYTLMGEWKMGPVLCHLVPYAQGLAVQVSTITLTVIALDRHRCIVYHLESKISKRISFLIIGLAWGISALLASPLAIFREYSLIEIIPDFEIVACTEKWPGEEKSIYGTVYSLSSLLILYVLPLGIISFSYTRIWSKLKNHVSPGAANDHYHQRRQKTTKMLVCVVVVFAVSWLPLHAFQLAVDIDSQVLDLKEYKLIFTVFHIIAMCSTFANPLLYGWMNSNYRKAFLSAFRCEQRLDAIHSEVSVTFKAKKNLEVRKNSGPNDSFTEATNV
In short: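 Adherent CHO-hY2R-Gqi5-mtAEQ cells in buffer I with 1% BSA and 0.1 mg/mL bacitracin at 22 °C. […] Incubation was 90 min, followed by two ice-cold washes, lysis and scintillation counting.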

[12] = molecular target: T1, Neuropeptide Y receptor type 4; assay: Binding affinity to human NPY Y4 receptor expressed in CHO cells co-expressing Gqi5-mtAEQ after 90 mins in presence of L-15 medium by liquid scintillation counting; assay type: cell-based
[13] = molecular target: T1, Neuropeptide Y receptor type 4; assay: Binding affinity to human NPY Y4 receptor expressed in CHO cells co-expressing Gqi5-mtAEQ after 90 mins in presence of sodium-free HEPES buffer by liquid scintillation counting; assay type: cell-based
[14] = molecular target: T1, Neuropeptide Y receptor type 4; assay: (§2) Binding affinity to human NPY Y4 receptor expressed in CHO cells co-expressing Gqi5-mtAEQ assessed as slow dissociation constant at 1.5 uM incubated for 2 hrs in presence of 200-fold excess of (2R,7R)-Diaminooctanedioyl-bis(Tyr-Arg-Leu-Arg-Tyr-amide)Hexa(hydrotrifluoroacetate) by liquid scintillation counting; assay type: cell-based; settings: tested as the 3H-labelled form
[15] = molecular target: T1, Neuropeptide Y receptor type 4; assay: as §2, with “half life” for “constant”; assay type: cell-based; settings: tested as the 3H-labelled form
[16] = molecular target: T1, Neuropeptide Y receptor type 4; assay: as §2, with “fast” for “slow”, “half life t1/2(1)” for “constant”; assay type: cell-based; settings: tested as the 3H-labelled form
[17] = molecular target: T1, Neuropeptide Y receptor type 4; assay: Binding affinity to human NPY Y4 receptor expressed in CHO cells co-expressing Gqi5-mtAEQ assessed as fast dissociation rate constant preincubated for 2 hrs followed by addition of (2R,7R)-Diaminooctanedioyl-bis(Tyr-Arg-Leu-Arg-Tyr-amide)Hexa(hydrotrifluoroacetate) by liquid scintillation counting; assay type: cell-based; settings: tested as the 3H-labelled form
[18] = molecular target: T1, Neuropeptide Y receptor type 4; assay: Binding affinity to human NPY Y4 receptor expressed in CHO cells co-expressing Gqi5-mtAEQ assessed as time required for complete association by liquid scintillation counting; assay type: cell-based; settings: tested as the 3H-labelled form
In short: (§3)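 Adherent CHO-hY4-Gqi5-mtAEQ cells (about 90% confluent) in buffer I with 1% BSA and 0.1 mg/mL bacitracin at 22 °C. Tritiated radioligand was applied at 1.5 nM for 2–180 min. Wells were washed twice with ice-cold buffer I, lysed and counted. kobs was taken from ln[Beq/(Beq-Bt)] versus time. Data are means of 3 experiments in triplicate.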

[19] = molecular target: T1, Neuropeptide Y receptor type 4; assay: Binding affinity to human NPY Y4 receptor expressed in CHO cells co-expressing Gqi5-mtAEQ assessed as apparent association rate constant after 2 to 180 mins by liquid scintillation counting; assay type: cell-based; settings: tested as the 3H-labelled form; in short: as §3
[20] = molecular target: T1, Neuropeptide Y receptor type 4; assay: Binding affinity to human NPY Y4 receptor expressed in CHO cells co-expressing Gqi5-mtAEQ assessed as slow dissociation rate constant preincubated for 2 hrs followed by addition of (2R,7R)-Diaminooctanedioyl-bis(Tyr-Arg-Leu-Arg-Tyr-amide)Hexa(hydrotrifluoroacetate) by liquid scintillation counting; assay type: cell-based; settings: tested as the 3H-labelled form
[21] = molecular target: T1, Neuropeptide Y receptor type 4; assay: as §2, with “half life t1/2(2)” for “constant”; assay type: cell-based; settings: tested as the 3H-labelled form
[22] = molecular target: T1, Neuropeptide Y receptor type 4; assay: Binding affinity to human NPY Y4 receptor expressed in CHO cells co-expressing Gqi5-mtAEQ assessed as unspecific binding in presence of (2R,7R)-Diaminooctanedioyl-bis(Tyr-Arg-Leu-Arg-Tyr-amide)Hexa(hydrotrifluoroacetate) by liquid scintillation counting; assay type: cell-based; settings: tested as the 3H-labelled form

T1 sequence (P50391 whole entry): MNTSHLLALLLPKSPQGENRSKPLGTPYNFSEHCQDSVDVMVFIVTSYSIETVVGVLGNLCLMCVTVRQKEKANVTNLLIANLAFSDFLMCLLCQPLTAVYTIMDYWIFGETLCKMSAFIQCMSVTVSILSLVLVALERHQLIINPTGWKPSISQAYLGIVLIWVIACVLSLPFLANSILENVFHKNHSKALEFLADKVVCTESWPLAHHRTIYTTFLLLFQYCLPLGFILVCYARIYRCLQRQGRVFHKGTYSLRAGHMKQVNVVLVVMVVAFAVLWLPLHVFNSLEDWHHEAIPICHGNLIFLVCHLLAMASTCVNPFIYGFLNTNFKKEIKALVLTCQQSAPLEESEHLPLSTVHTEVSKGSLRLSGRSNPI

SMILES | Ki [1] [nM] | Kb [2] [nM] | Intrinsic activity [3] | EC50 [4] [nM] | Intrinsic activity [5] | Ki [6] [nM] | Ki [7] [nM] | Ki [8] [nM] | Ki [9] [nM] | EC50 [10] [nM] | Ki [11] [nM] | other results
CC(C)C[C@H](NC(=O)[C@H](CCCNC(=N)N)NC(=O)[C@H](Cc1ccc(O)cc1)NC(=O)[C@H](N)CCCC[C@@H](N)C(=O)N[C@@H](Cc1ccc(O)cc1)C(=O)N[C@@H](CCCNC(=N)N)C(=O)N[C@@H](CC(C)C)C(=O)N[C@@H](CCCNC(=N)N)C(=O)N[C@@H](Cc1ccc(O)cc1)C(N)=O)C(=O)N[C@@H](CCCNC(=N)N)C(=O)N[C@@H](Cc1ccc(O)cc1)C(N)=O | 2 | 9.5 | 0.75 | 1.6 | 1.03 | 0.18 |  |  |  |  |  | 
CC(C)C[C@H](NC(=O)[C@H](CCCNC(=N)N)NC(=O)[C@H](Cc1ccc(O)cc1)NC(=O)CCCCCCC(=O)N[C@@H](Cc1ccc(O)cc1)C(=O)N[C@@H](CCCN/C(N)=N/C(=O)NCCCCN)C(=O)N[C@@H](CC(C)C)C(=O)N[C@@H](CCCNC(=N)N)C(=O)N[C@@H](Cc1ccc(O)cc1)C(N)=O)C(=O)N[C@@H](CCCNC(=N)N)C(=O)N[C@@H](Cc1ccc(O)cc1)C(N)=O (I: Y[X2]LRY-NH2 / II: YRLRY-NH2; linker I:N-II:N via Suberoyl) |  | 25.3 | 0.8 | 1.7 | 1.06 |  | 140 | 1.2 | 410 | 6.4 | 730 | 
NCCN(CCNC(=O)c1ccc(C(=O)NCCOCCOCCNC(=O)/N=C(/N)NCCC[C@@H](NC(=O)C(c2ccccc2)c2ccccc2)C(=O)NCc2ccc(O)cc2)cc1)CCNC(=O)c1ccc(C(=O)NCCOCCOCCNC(=O)/N=C(/N)NCCC[C@@H](NC(=O)C(c2ccccc2)c2ccccc2)C(=O)NCc2ccc(O)cc2)cc1 | 150 |  |  |  |  | 630 |  |  |  |  |  | 
[3H]CC([3H])C(=O)N[C@@H](CCCC[C@H](N)C(=O)N[C@@H](Cc1ccc(O)cc1)C(=O)N[C@@H](CCCNC(=N)N)C(=O)N[C@@H](CC(C)C)C(=O)N[C@@H](CCCNC(=N)N)C(=O)N[C@@H](Cc1ccc(O)cc1)C(N)=O)C(=O)N[C@@H](Cc1ccc(O)cc1)C(=O)N[C@@H](CCCNC(=N)N)C(=O)N[C@@H](CC(C)C)C(=O)N[C@@H](CCCNC(=N)N)C(=O)N[C@@H](Cc1ccc(O)cc1)C(N)=O (stereo partly drawn) |  |  |  |  |  |  |  |  |  |  |  | Kd [12]: 9.8 nM; Kd [13]: 0.67 nM
CCC(=O)N[C@@H](CCCC[C@H](N)C(=O)N[C@@H](Cc1ccc(O)cc1)C(=O)N[C@@H](CCCNC(=N)N)C(=O)N[C@@H](CC(C)C)C(=O)N[C@@H](CCCNC(=N)N)C(=O)N[C@@H](Cc1ccc(O)cc1)C(N)=O)C(=O)N[C@@H](Cc1ccc(O)cc1)C(=O)N[C@@H](CCCNC(=N)N)C(=O)N[C@@H](CC(C)C)C(=O)N[C@@H](CCCNC(=N)N)C(=O)N[C@@H](Cc1ccc(O)cc1)C(N)=O | 6.3 |  | 0.76 | 4 | 1 | 0.32 | 710 | 0.87 | 400 | 14 | 420 | K [14]: 0.0085 min⁻¹; T1/2 [15]: 1.36 h; T1/2 [16]: 0.352 h; K [17]: 0.0329 min⁻¹; TIME [18]: 1.67 h; K [19]: 0.0467 min⁻¹; K [20]: 0.0024 min⁻¹; T1/2 [21]: 4.82 h; Activity [22]: 10%
